Assay results of several laboratories.
Protocols differ between the studies behind these lines.
Target: Serine/threonine-protein kinase 17A (STK17A, Homo sapiens, UniProt Q9UEE5)
Read-out: enzyme activity
One construct used (Q9UEE5 1-414): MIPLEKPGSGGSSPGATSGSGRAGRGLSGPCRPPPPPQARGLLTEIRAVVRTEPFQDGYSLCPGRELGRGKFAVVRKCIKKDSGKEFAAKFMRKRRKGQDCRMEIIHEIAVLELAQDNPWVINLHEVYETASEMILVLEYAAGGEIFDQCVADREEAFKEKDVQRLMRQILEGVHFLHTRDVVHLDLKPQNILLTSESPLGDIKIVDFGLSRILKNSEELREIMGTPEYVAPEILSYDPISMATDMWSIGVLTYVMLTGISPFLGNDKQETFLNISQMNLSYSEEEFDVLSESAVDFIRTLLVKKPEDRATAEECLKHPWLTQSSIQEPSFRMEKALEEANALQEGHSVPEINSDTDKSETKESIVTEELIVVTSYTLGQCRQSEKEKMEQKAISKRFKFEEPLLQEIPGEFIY

For `CCN(CC)c1ccc(C2=NNC(=O)CC2C)cc1[N+](=O)[O-]` (centres unmarked), the remaining activity was 100% (inhibitor; 10 µM).
The remaining activity of `O=c1cc(-c2cccc3c2Sc2ccccc2S3)oc(N2CCOCC2)c1` is reported as 98.2% (inhibitor; 0.5 µM).
`Cc1nn(CC(F)(F)F)cc1Nc1ncc(C2CC2)c(NCc2ccc(S(N)(=O)=O)cc2)n1` has a remaining activity of 105% (inhibitor, radiometric; 1 µM).
The remaining activity of `CC(C)(C)c1nc2c(s1)c1nc(N)ncc1c1ccc(NS(=O)(=O)c3c(F)cccc3F)c(F)c12` is reported as 80% (inhibitor, radiometric; 1 µM).
`CC(C)(O)[C@H]1CC[C@H](Nc2ccc3ncc(-c4cccc(C(F)(F)F)c4)n3n2)CC1` has a remaining activity of 106% (inhibitor; 1 µM).
The remaining activity of `COc1cc(Cl)c(C(=O)N[C@@H](CN[C@H]2CC[C@@H](N)CC2)Cc2ccc(C#N)cc2)cc1-c1ccc(CN[C@H](C)c2ccc(C)cc2)o1` is reported as 70% (inhibitor; 1 µM).
For `Cc1cnc(NC2CCOCC2)nc1-n1cnc(C(=O)NC(CN)c2cc(F)cc(Cl)c2)c1` (centres unmarked), the remaining activity was 100% (inhibitor, radiometric; 1 µM).
For `O=C(Nc1cnn(-c2csc(C(=O)NC3COC3)c2)c1)Nc1c(F)cccc1Cl`, the remaining activity was 89.4% (inhibitor; 5 µM).
`Cc1nn(CC(F)(F)F)cc1Nc1ncc(Br)c(NCc2ccc(S(N)(=O)=O)cc2)n1` gave a remaining activity of 93% (inhibitor, radiometric; 1 µM).
With `CCCOc1ccc(OC)c(F)c1C(=O)c1ccc(C(=O)N[C@@H]2CNC[C@H]2NC(=O)c2ccc3[nH]ncc3c2)cc1` the remaining activity was 7% (inhibitor; 10 µM).
With `Cc1nn(CC(F)(F)F)cc1Nc1ncc(Br)c(NCCc2cnc[nH]2)n1` the remaining activity was 63% (inhibitor, radiometric; 1 µM).
For `O=C(Nc1cnn(-c2csc(C(=O)NC3COC3)c2)c1)Nc1ccccc1Cl`, the remaining activity was 98.4% (inhibitor; 5 µM).
The remaining activity of `Cc1ccc(C(=O)Nc2ccc(CN3CCN(C)CC3)c(C(F)(F)F)c2)cc1C#Cc1cnc2cccnn12` is reported as 100% (23.5 nM).
With `NS(=O)(=O)c1ccc(CNc2nc(Nc3cccc(CN4CCOCC4)c3)ncc2C2CC2)cc1` the remaining activity was 108% (inhibitor, radiometric; 1 µM).
